Experimental data published in ChEMBL document CHEMBL1124115, “Synthesis and biological activity of CCK26-33-related analogues modified in position 31” (J Med Chem, 1988).
Square brackets hold non-standard residues; d marks the D form. Peptide text beside a SMILES is read from it. * marks the point of attachment. sY = N[C@@H](Cc1ccc(OS(=O)(=O)O)cc1)C(=O)O; Nle = CCCC[C@H](N)C(=O)O; Boc = CC(C)(C)OC(=O)*

Legend:
Mus musculus = organism: Mus musculus; experiment: Potency in displacing [3H]propionyl-CCK-8 from mouse brain membranes.; assay type: functional
Procedure, shortened: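 Displacement of [3H]propionyl-CCK8 at 0.4 nM (KD = 0.2 nM) from brain tissue. Data are mean ± SEM of three independent experiments, each in triplicate.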

Cavia porcellus [1] = organism: Cavia porcellus; experiment: Agonist activity by measuring the effect on amylase secretion from guinea pig acini.; assay type: functional
Cavia porcellus [2] = organism: Cavia porcellus; experiment: Potency in displacing [3H]Boc(Nle28,Nle31)-CCk27-33 from guinea pig pancreatic acini.; assay type: functional
Procedure, shortened: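 Radioligand binding on guinea pig pancreatic acini with [3H]Boc(Nle28,Nle31)-CCK27-33 at 0.5 nM (KD = 1 nM). Values are mean ± SEM of three separate experiments, each run in triplicate.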

Cavia porcellus [3] = organism: Cavia porcellus; experiment: Agonist activity by measuring the ability to stimulate the contraction of the isolated guinea pig ileum.; assay type: functional
Cholecystokinin receptor = biological target: T1, Cholecystokinin receptor (Mus musculus, UniProt O08786+P56481); experiment: Potency in displacing [3H]propionyl-Cholecystokinin from mouse brain membranes.
T1 sequence (O08786 whole entry): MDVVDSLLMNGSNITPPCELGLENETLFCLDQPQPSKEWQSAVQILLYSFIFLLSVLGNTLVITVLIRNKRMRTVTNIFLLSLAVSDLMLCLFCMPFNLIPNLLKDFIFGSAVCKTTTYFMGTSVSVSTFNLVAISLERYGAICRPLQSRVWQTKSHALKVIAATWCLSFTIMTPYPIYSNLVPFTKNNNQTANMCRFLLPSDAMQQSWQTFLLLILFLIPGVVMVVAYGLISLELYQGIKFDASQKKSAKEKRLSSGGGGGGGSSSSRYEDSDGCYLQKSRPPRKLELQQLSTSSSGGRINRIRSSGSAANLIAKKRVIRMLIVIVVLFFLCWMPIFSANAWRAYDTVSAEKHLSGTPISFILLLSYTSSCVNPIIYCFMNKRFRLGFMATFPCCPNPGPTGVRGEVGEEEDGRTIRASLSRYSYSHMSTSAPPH
T1 sequence (P56481 whole entry): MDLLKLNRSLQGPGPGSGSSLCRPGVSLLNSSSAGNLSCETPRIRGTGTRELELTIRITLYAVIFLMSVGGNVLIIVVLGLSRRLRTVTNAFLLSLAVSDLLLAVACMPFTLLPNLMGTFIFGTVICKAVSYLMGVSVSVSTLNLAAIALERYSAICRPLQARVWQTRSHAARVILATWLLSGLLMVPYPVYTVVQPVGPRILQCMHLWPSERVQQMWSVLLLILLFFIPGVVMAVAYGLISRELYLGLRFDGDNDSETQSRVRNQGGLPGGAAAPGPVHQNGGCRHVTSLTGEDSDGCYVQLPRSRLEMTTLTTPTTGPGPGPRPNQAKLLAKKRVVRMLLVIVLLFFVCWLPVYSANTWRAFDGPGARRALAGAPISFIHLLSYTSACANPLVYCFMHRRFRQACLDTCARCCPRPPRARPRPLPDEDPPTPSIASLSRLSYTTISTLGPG
Procedure, shortened: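 Competition binding on brain membranes against [³H]propionyl-CCK₈ used at 0.4 nM (K_D = 0.2 nM). Values are mean ± SEM of three separate experiments, each run in triplicate.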

Row | Ki (Mus musculus) | EC50 (Cavia porcellus [1]) | Ki (Cavia porcellus [2]) | EC50 (Cavia porcellus [3]) | Structure (SMILES) | Ki (Cholecystokinin receptor)
1 | 110 nM | 22 nM | 390 nM | 190 nM | CCCC[C@H](NC(=O)[C@H](Cc1ccc(OS(=O)(=O)O)cc1)NC(=O)OC(C)(C)C)C(=O)NCC(=O)N[C@@H](Cc1c[nH]c2ccccc12)C(=O)N[C@H](CCCN)C(=O)N[C@@H](CC(=O)O)C(=O)N[C@@H](Cc1ccccc1)C(N)=O | 
2 | 14 nM | 25 nM | 1100 nM | 110 nM | CCCC[C@H](NC(=O)[C@H](Cc1ccc(OS(=O)(=O)O)cc1)NC(=O)OC(C)(C)C)C(=O)NCC(=O)N[C@@H](Cc1c[nH]c2ccccc12)C(=O)N[C@@H](C)C(=O)N[C@@H](CC(=O)O)C(=O)N[C@@H](Cc1ccccc1)C(N)=O (Boc-[sY][Nle]GWADF-NH2) | 
3 | > 10000 nM | > 10000 nM | > 10000 nM | > 1000 nM | CCCC[C@H](NC(=O)[C@H](Cc1ccc(OS(=O)(=O)O)cc1)NC(=O)OC(C)(C)C)C(=O)NCC(=O)N[C@@H](Cc1c[nH]c2ccccc12)C(=O)N[C@@H](CCC(=O)O)C(=O)N[C@@H](CC(=O)O)C(=O)N[C@@H](Cc1ccccc1)C(N)=O (Boc-[sY][Nle]GWEDF-NH2) | 
4 | 3.7 nM | 3.4 nM | 220 nM | 11 nM | CCCC[C@H](NC(=O)[C@H](Cc1ccc(OS(=O)(=O)O)cc1)NC(=O)OC(C)(C)C)C(=O)NCC(=O)N[C@@H](Cc1c[nH]c2ccccc12)C(=O)N[C@@H](Cc1ccccc1)C(=O)N[C@@H](CC(=O)O)C(=O)N[C@@H](Cc1ccccc1)C(N)=O (Boc-[sY][Nle]GWFDF-NH2) | 
5 | 0.13 nM | 0.16 nM | 2.9 nM | 0.4 nM | CCCC[C@H](NC(=O)[C@H](Cc1ccc(OS(=O)(=O)O)cc1)NC(=O)OC(C)(C)C)C(=O)NCC(=O)N[C@@H](Cc1c[nH]c2ccccc12)C(=O)N[C@@H](CCCC)C(=O)N[C@@H](CC(=O)O)C(=O)N[C@@H](Cc1ccccc1)C(N)=O (Boc-[sY][Nle]GW[Nle]DF-NH2) | 

Row | Structure (SMILES) | Ki (Mus musculus) | EC50 (Cavia porcellus [1]) | Ki (Cavia porcellus [2]) | EC50 (Cavia porcellus [3]) | Ki (Cholecystokinin receptor)
6 | CSCC[C@H](NC(=O)[C@H](Cc1ccc(OS(=O)(=O)O)cc1)NC(=O)[C@@H](N)CC(=O)O)C(=O)NCC(=O)N[C@@H](Cc1c[nH]c2ccccc12)C(=O)N[C@@H](CCSC)C(=O)N[C@@H](CC(=O)O)C(=O)N[C@@H](Cc1ccccc1)C(N)=O [SINCALIDE] |  | 0.13 nM | 2.5 nM | 0.7 nM | 0.3 nM
